One compound from ChEMBL document CHEMBL2163334, “Discovery of highly potent and selective pan-Aurora kinase inhibitors with enhanced in vivo antitumor therapeutic index” (J Med Chem, 2012) can be followed below.

Data set [1] in a line: Protein binding in plasma. The format is ADME, cell-free. Particulars: read-out: PPB.
Data set [2] concerns Rattus norvegicus. The data set can be described thus: Toxicity in athymic nude rat bearing human HCT116 cells assessed body weight loss up to 20 mg/kg, iv administered every other day from day 10 post tumor-injection for 3 weeks. Conditions: in vivo, 504 h. The format is organism-based, HCT-116. More on the design: dose 20 mg/kg, route intravenous. The procedure, abridged: (§1)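 Subcutaneous flank HCT-116 xenografts in nude rats; at Day 1 groups of 10 with mean tumor 301-306 mm³. Tail-vein iv in TPPW (2% Tween-80, 5% propylene glycol, 10% PG-400, 83% water) at 10 mL/kg, weight-adjusted: days 1,3,5,8,10,12,15,17,19 or days 1-4, 8-11, 15-18. Irinotecan control 100 mg/kg ip weekly ×3.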

Data set [3] is described as follows: Volume of distribution in Nu/Nu rat at 15 mg/kg, iv administered using TPPW as vehicle. More on the design: dose 15 mg/kg, route intravenous. In kind it is ADME, organism-based. Conditions: in vivo. The procedure, abridged: (§2)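 Plasma from K3 EDTA blood at 5, 15, 30 min, 1, 2, 4, 6, 24 h; acetonitrile extraction with internal standard, LC-MS/MS on C8 column, 5-95% ACN gradient with 0.05% formic acid.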

Data set [4] is described as follows: Half life in Nu/Nu rat at 50 mg/kg, iv administered using TPPW as vehicle. In kind it is ADME, organism-based. More on the design: dose 50 mg/kg, route intravenous. Particulars: in vivo. The procedure, abridged:
as §2

Data set [5] in a line: AUC (0 to infinity) in Sprague-Dawley rat at 1 mg/kg, iv administered using PEG400/water as vehicle. In kind it is ADME, organism-based. Further details: time infinity, dose 1 mg/kg, route intravenous. Particulars: plasma. In outline:
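SD rats fasted overnight, given 1 mg/kg iv in PEG400/water (3:1, v/v); three per arm. Blood into K3 EDTA at 5, 15, 30 min, 1, 2, 4, 6, 24 h, spun at 4 °C; plasma extracted with six volumes acetonitrile plus internal standard and quantified by LC-MS/MS (C8 column, formic acid/ACN gradient).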

Data set [6] in a line: Half life in Nu/Nu rat at 15 mg/kg, iv administered using TPPW as vehicle. The format is ADME, organism-based. Particulars: in vivo. Further details: dose 15 mg/kg, route intravenous. The procedure, abridged: as §2
The subject of data set [7] is HCT-116. The data set can be described thus: Antitumor activity against human HCT116 cells xenografted in athymic nude rat assessed as tumor growth inhibition at 2.5 mg/kg, iv administered QD for 4 days per week followed by 3 days off per week for 3 weeks. In kind it is functional, organism-based. Further details: dose 2.5 mg/kg. In outline: as §1
A general note: A xenograft is tissue or cells of one species grown in another, often human tumour cells in immunodeficient mice.

In a further data set the target is Aurora kinase B (Homo sapiens, UniProt Q96GD4). Briefly: Binding affinity to Aurora kinase B catalytic domain by competition binding assay.
In data set [8] the test system is Rattus norvegicus. The data set can be described thus: Toxicity in athymic nude rat bearing human HCT116 cells assessed as adverse effects at 5 to 10 mg/kg, iv administered QD for 4 days per week followed by 3 days off per week for 3 weeks. Further details: dose 5-10 mg/kg, route intravenous. The format is organism-based, HCT-116. Particulars: in vivo. In outline:
as §1

Data set [9] can be described thus: AUC (0 to infinity) in Nu/Nu rat at 5 mg/kg, iv administered using TPPW as vehicle. Conditions: plasma. In kind it is ADME, organism-based. More on the design: dose 5 mg/kg, route intravenous, time infinity. In outline: as §2
Data set [10] relates to HCT-116. The data set can be described thus: Antitumor activity against human HCT116 cells xenografted in athymic nude rat assessed as tumor growth inhibition at 20 mg/kg, iv administered every other day from day 10 post tumor-injection for 3 weeks relative to vehicle treated control. In kind it is functional. Conditions: read-out: TGI. In outline:
as §1

Data set [11] has as its system HCT-116. The data set can be described thus: Antitumor activity against human HCT116 cells xenografted in athymic nude rat assessed as tumor growth inhibition at 5 mg/kg, iv administered QD for 4 days per week followed by 3 days off per week for 3 weeks. The format is functional, organism-based. Further details: dose 5 mg/kg. In outline:
as §1

Active and inactive are the calls of the source. The rule behind the calls is not given here.

Chain of Aurora kinase B (Q96GD4 whole entry, the tested form may be a part): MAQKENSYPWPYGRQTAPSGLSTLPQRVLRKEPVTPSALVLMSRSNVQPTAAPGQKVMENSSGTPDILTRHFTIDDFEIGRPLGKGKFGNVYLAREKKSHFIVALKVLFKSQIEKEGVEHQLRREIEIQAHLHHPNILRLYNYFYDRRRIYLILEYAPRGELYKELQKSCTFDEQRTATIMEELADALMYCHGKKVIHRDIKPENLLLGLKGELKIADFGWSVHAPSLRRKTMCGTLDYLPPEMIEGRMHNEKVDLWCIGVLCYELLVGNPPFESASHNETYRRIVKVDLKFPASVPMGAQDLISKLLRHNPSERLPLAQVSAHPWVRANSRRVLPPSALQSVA

Regarding `Cc1cc(Nc2nc(Sc3ccc(NC(=O)CN4CC[C@@H](C(=O)N5CCC(F)(F)C5)C4)cc3)nn3cccc23)n[nH]1`, the fraction unbound in [1] stood at 0.01. Moreover, the Activity result in the data set on Rattus norvegicus [2] and in the data set with Rattus norvegicus [8] was “Non-toxic” in each case. This compound came in with a Vd in [3] of 0.8 L/kg. In addition, the half-life was 2.9 h in data set [4] and 3.7 h in [6]. The values for the AUC(0-inf) in data set [5] and in data set [9] were 1.4 µM·h and 7.7 µM·h, respectively. In addition, the TGI entry in the data set with HCT-116 [7] and in the data set with HCT-116 [11] was “Active” throughout. At Aurora kinase B, this compound displayed an equilibrium dissociation constant (Kd) of 1.7 nM. The inhibition in vivo at 20 mg/kg in the data set on HCT-116 [10] came out at 85%.

As usually defined, the Vd is the apparent volume that relates the amount in the body to the concentration in plasma or blood. Low values mean little distribution into tissue, high ones wide distribution into tissue. In general, half-life refers to the time in which the quantity being followed falls by half. Read a high half-life as slow loss. By AUC(0-inf) is commonly meant the area under the concentration-time curve extrapolated to infinity. As a reminder, the Kd is the constant that tells how readily two partners part at equilibrium. Read a low Kd as a tighter complex.
